This note sets out measurements from PubChem BioAssay AID588559 (The Scripps Research Institute Molecular Screening Center, 2011).

Calls of active or inactive are those of the source.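 The calls were made as follows: active = PAD4 enzyme activity blocked 50% or more; inactive = under 50% inhibition.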

Chain of Protein-arginine deiminase type-4 (Homo sapiens) (Q9UM07 whole entry, looked up): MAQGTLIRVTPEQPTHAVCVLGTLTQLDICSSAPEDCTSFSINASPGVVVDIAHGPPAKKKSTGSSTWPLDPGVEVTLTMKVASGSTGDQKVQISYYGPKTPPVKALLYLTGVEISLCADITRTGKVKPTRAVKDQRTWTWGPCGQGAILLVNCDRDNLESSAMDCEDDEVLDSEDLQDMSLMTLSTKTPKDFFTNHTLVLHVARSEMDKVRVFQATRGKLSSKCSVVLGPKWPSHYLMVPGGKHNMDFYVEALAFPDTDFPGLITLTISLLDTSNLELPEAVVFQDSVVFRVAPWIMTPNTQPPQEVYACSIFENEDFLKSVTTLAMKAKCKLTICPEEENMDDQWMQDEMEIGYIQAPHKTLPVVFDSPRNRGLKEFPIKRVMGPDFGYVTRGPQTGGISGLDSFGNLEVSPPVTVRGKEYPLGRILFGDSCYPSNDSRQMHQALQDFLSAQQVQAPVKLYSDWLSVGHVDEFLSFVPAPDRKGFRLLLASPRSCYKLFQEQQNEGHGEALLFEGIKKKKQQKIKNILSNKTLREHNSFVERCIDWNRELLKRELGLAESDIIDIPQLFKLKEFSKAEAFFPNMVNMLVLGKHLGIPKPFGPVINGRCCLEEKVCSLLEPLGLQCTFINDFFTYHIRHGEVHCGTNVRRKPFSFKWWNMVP

The assay addresses Protein-arginine deiminase type-4 (Homo sapiens) (UniProt Q9UM07). Nature of the assay: recombinant human PAD4 activity inhibition – biochemical, BAEE substrate, colorimetric citrulline readout, late-stage follow-up (AID 588559). Particulars: colorimetric citrulline detection, at 100 µM, hits give high values. In a few lines:
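System: Recombinant PAD4 | Amount: PAD4 at 0.2 µM | Medium: Tris buffer pH 7.6 with 10 mM CaCl2 and DTT | Reagent: BAEE substrate at 10 mM | Timing: 15 min preincubation plus 15 min reaction at 37 °C | Technique: Colorimetric citrulline absorbance at 540 nm | Measure: % inhibition versus DMSO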
Broadly, the inhibition is the relative decrease from the control value, in per cent. For `COC1=CC(=O)c2nc(C#N)ccc2C1=O`, the inhibition is 98%. Next, `COC1=C(N)C(=O)c2ncccc2C1=O`: 99%.

As for `COC1=C(I)C(=O)c2nc(C#N)ccc2C1=O`, the inhibition was 98%.

`COC(=O)c1cc(-c2ccccc2)c(C(=O)OC)c(-c2ccc3ccccc3n2)n1`: the inhibition is -11% (inactive). To `COC(=O)c1nc(C(=O)OC)c(NC(C)=O)c(-c2ccccc2Br)c1C` belongs 67%. On to `NC1=CC(=O)c2ccc(-c3cccc(C(=O)O)n3)nc2C1=O`, for which the inhibition is 98%. Next, `NC1=C(N)C(=O)c2ccccc2C1=O`: 97%.

For the compound `COC(=O)c1nc(C(C)=O)c2[nH]c3ccccc3c2c1C`, the inhibition was 0% (inactive).

`COC(=O)c1nnc(C(=O)OC)c(-c2ccc3cc(OC)ccc3n2)n1`: the inhibition was -2% (inactive). `O=C1C=C(Br)C(=O)c2ncccc21`: the inhibition is 100%. To `O=C1C(O)=C(O)C(=O)c2ncccc21` belongs 98%; to `COC1=C(Br)C(=O)c2ncccc2C1=O`, 90%. Next, `NC1=CC(=O)c2ccc(-c3cc(C(=O)O)ccc3N)nc2C1=O`: 97%; `COc1ccc2ncccc2c1[N+](=O)[O-]`: -12% (inactive); `COC(=O)c1cccc(-c2ccc3c(n2)C(=O)C(N)=CC3=O)n1`: 91%. To `COC(=O)c1nnc(C(=O)OC)c(-c2ccc3c([N+](=O)[O-])c(OC)ccc3n2)n1` belongs -12% (inactive); to `O=C(O)c1cccc(-c2ccc3ccc(Br)c(OCc4ccccc4)c3n2)n1`, -8% (inactive); to `COC(=O)c1cccc(-c2ccc3ccc(Br)c(O)c3n2)n1`, 27% (inactive). In the case of `COc1ccc2nc(C#N)ccc2c1`, the inhibition is -10% (inactive).

`COC(=O)c1cccc(-c2ccc3c(n2)C(=O)C(Br)=CC3=O)n1`: the inhibition was 90%.

Take `COC(=O)c1nnc(C(=O)OC)c(-c2ccc3ccccc3n2)n1`: the inhibition was -21% (inactive).

Take `COC1=C(Br)C(=O)c2nc(-c3ccccn3)ccc2C1=O`: the inhibition was 98%.

On to `NC1=CC(=O)c2ccc(-c3ccccn3)nc2C1=O`, for which the inhibition was 88%. Regarding `COC(=O)c1nc(C(=O)OC)c(N)c(-c2ccccc2Br)c1C`, the inhibition was 9% (inactive). To `NC1=CC(=O)c2cccnc2C1=O` belongs 98%.

In the case of `O=C1C(Br)=CC(=O)c2ncccc21`, the inhibition was 97%.

For the compound `COc1ccc2nc(C#N)ccc2c1[N+](=O)[O-]`, the inhibition was -13% (inactive).

As for `COC(=O)c1nc(-c2ccc3c(n2)C(=O)C(Br)=CC3=O)c2[nH]c3ccccc3c2c1C`, the inhibition is 0% (inactive). As to `CCOC(=O)c1nc(C(=O)OCC)c(C(=O)OCC)c(-c2ccc(OC)c(OC)c2OCc2ccccc2)c1C`, the inhibition was 2% (inactive).
